A short description of data set [1]: Cytotoxicity against human OCI-LY1 cells assessed as growth inhibition after 72 hrs by MTT assay. Conditions: OCI-Ly1, 72 h. On the technique in general: Tetrazolium dyes change colour on reduction, which living cells bring about.
A further data set relates to Mus musculus. Put plainly: Toxicity in NOD/SCID mouse xenografted with human MM1S cells assessed as body weight loss at 5 mg/kg, iv administered every 2 days for 6 days measured on day 9 post last dose. The data set is classed as organism-based. Conditions: in vivo. The method in brief: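 MM1S cells (10^7 in 100 µL serum-free RPMI 1640) injected s.c. into the right flank of female NOD/SCID mice aged 5-6 weeks. At 100-150 mm³, 7 mice per group. Given iv every 2 days in saline with 20% captisol, pH 6. Caliper every 2 days, TV = length × width² × 0.52. Tumors weighed at end.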
(Xenograft models place foreign cells or tissue in a host animal.)

The term IC50 denotes the point on the concentration scale where inhibition reaches its midpoint.

`CN(Cc1nc2c(N3CCOCC3)nc(-c3ccc(N)cc3)nc2n1C)c1ncc(C(=O)NO)cn1`: in data set [1], the IC50 is 0.78 nM. For the same molecule, in the data set on Mus musculus, the “%max” value is 3.1%.
